Screening results: PubChem, several laboratories
Most compounds without a hit are left out; they make up all but 1.8% or so of the library.
STAT1 blocker: reduces IFN-gamma driven STAT1 reporter signal | NIH 3T3 STAT1-luciferase reporter, luminescence | inhibition, % at 5.5 µM | 0.35% of 200,000 active;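 active = inhibition above a set limit, the mean inhibition across all tested compounds plus 3 SD, cut at about 34% in these data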;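 also: 0% = IFN-gamma with DMSO and 100% = IFN-gamma with 300 µM nifuroxazide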
TRAIL sens C8: caspase-8 TRAIL sensitization. NB7+C8 cells + TRAIL, ATPlite viability luminescence. inhibition (viability loss, TRAIL sensitization), % at 10 µM. 1% of 360,000 active. AID 624354;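 active = compounds causing at least 50% loss of cell viability in the single-dose screen, relative to plate controls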
PPC-1+TRAIL kill: kills PPC-1 cancer cells in the presence of TRAIL; cell killing (% activity), % at 4 µM or 5 µM; 0.41% of 220,000 active; PPC-1 cells + TRAIL, ATPLite viability luminescence; AID 1443;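 active = cell killing above 50% in the first pass at 4 µM, then a duplicate retest at 5 µM averaging 50% or more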;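 also: plate controls were cells with TRAIL plus DMSO for no effect and medium-only wells lacking cells for full effect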
STAT3 inh: reduces IL-6 driven STAT3 reporter signal; U3A cells, IL-6 STAT3-luciferase reporter, luminescence; host cell line lacks STAT1; inhibition, % at 5.5 µM; 0.89% of 190,000 active;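 active = inhibition above the mean inhibition across all screened compounds plus 3 SD, cut at about 44% in these data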;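 also: 0% = DMSO only wells and 100% = 100 µM nifuroxazide control wells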
STAT3 activator: increases IL-6 driven STAT3 reporter signal. U3A cells, IL-6 STAT3-luciferase reporter, luminescence; 100% = signal with IL-6 EC80 alone. AID 871. activation (% of control), % at 5.6 µM. 0.91% of 190,000 active;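 active = activation above the screen-wide mean of compound activation plus 3 SD, cut at about 130% in these data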;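 also: 0% = background luminescence of wells with medium and substrate only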
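system = STAT3-luciferase reporter U3A cells | reagent = IL-6 stimulus at 33 ng/mL final | timing = 1 h compound pre-exposure, 6 h IL-6 stimulation, 37 °C | measured by = luminescence | evaluation = % activation versus median of IL-6-stimulated wells | control set = IL-6-only wells as 100% reference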
Starred values were filed as active, the others as inactive; x = not tested or not shown.

SMILES	STAT1 blocker	TRAIL sens C8	PPC-1+TRAIL kill	STAT3 inh	STAT3 activator
CCOC(=O)C1=CCN(S(=O)(=O)c2ccc(C)cc2)C1c1cccc(C)c1 (stereo not given)	x	6.6	x	x	x
O=C1CCCc2nc(N3CCc4ccccc43)ncc21	-54.8	51.6*	40.8	13.3	93.2
O=C(N/N=C/C1CC=CCC1)c1ccc(O)cc1O (stereo not given)	7.3	-1.4	-12.5	7.8	93.6
Cc1cc(NS(=O)(=O)c2ccc3c(c2)OCCO3)no1	x	-15.0	11.7	x	x
CCN(CC)c1ccc(S(=O)(=O)N2CCOCC2)cc1NC(=O)CN1CCc2ccccc2C1	20.7	-5.5	21.2	-3.5	113.5
Clc1ccc(-n2cccc2CN2CCc3c([nH]c4ccccc34)C2c2ccccn2)nc1 (stereo not given)	0.6	-0.4	20.5	15.8	89.9
COc1ccc(CNC(=O)c2cccc3c(-c4cnn(C)c4)coc23)cc1OC	x	19.7	x	x	x
COc1ccc(C(=O)c2c(C(F)(F)F)oc3c2C(=O)c2ccccc2C3=O)cc1OC	-5.2	94.6*	40.4	18.3	89.7
O=C(CN1C(=O)NC2(CCCCC2)C1=O)NCCc1ccc(Cl)cc1Cl	x	-3.5	x	x	x
CCC(=O)N1CCCc2cc(S(=O)(=O)N3CCN(c4ncccn4)CC3)ccc21	1.7	18.6	10.3	16.9	92.8
O=C(/C(N=Nc1cccc(C(F)(F)F)c1)=C(/O)c1cccs1)C(F)(F)F	x	-0.7	12.5	x	x
COc1cc2ccc(-c3ccc4ccccc4n3)cc2cc1OC	x	-0.3	x	x	x
Nc1nc(CCl)nc(Nc2cccc3ccccc23)n1	x	94.9*	26.6	x	x
COc1nc(-c2ccccc2)nnc1-c1ccccc1	-60.6	16.5	5.5	-61.5	153.0*
CCN1CCN(C(=O)CSc2nc3c(c(=O)n(C)c(=O)n3C)n2C)CC1	x	-11.1	x	x	x
Cc1ccc(NC(=O)/C=C/c2ccc(Cl)cc2)nc1	-42.2	15.3	21.4	-43.1	139.9*
Brc1cccc(-c2n[nH]c(-c3ccccc3)n2)c1	-41.7	-0.6	0.4	-54.6	151.9*
NC(=O)c1ccccc1NC(=O)c1ccc2ccccc2c1	x	58.6*	x	x	x
N/C(=N\OC(=O)c1ccccc1)C(Cc1ccccc1)C(=O)NOC(=O)c1ccccc1 (stereo not given)	x	89.4*	x	x	x
CCOC(=O)c1sc(NC(=O)Cc2ccc(F)cc2)nc1C	-8.0	-17.9	16.8	12.7	90.8
Cc1nn(-c2ccccc2)c(Cl)c1/C=N/Nc1ccc(Cl)c(C(=O)O)c1	42.1*	49.9	51.8*	43.9*	62.6
COc1ccc(/C=N/Nc2cc(C)nc3ccc(OC)cc23)c(OC)c1	x	89.3*	x	x	x
Cc1cc(Br)c(OCc2ccc(C(=O)N/N=C/c3ccc[nH]3)cc2)c(Br)c1	x	67.8*	x	x	x
CC(C)CC(=O)NC(=S)Nc1ccc(N2CCOCC2)c(Cl)c1	5.8	-0.2	11.4	-6.7	111.8
Nc1ncnc(N2CCc3ccccc32)c1[N+](=O)[O-]	16.6	-2.3	-11.0	10.1	98.4
SMILES	STAT1 blocker	TRAIL sens C8	PPC-1+TRAIL kill	STAT3 inh	STAT3 activator
COC(=O)c1ccc(Cl)c(NC(=O)c2ccc(-c3ccccc3)cc2)c1	-1.3	x	5.9	-31.1	135.6*
COc1ccccc1/C=N/Nc1cc(C)nc2ccc(C)cc12	x	2.4	x	x	x
CCOc1ncccc1C(=O)OCC(=O)NC(=O)c1ccccc1	x	-8.2	x	x	x
COc1ccc(C2C(C(=O)N3CCC(C)CC3)c3ccccc3C(=O)N2C)cc1 (stereo not given)	-4.1	54.0*	3.3	-3.5	105.1
c1ccc2c(c1)nnn1c3ccccc3nc21	-51.1	x	6.7	48.3*	60.5
COCCNC(=O)CCSc1nc(-c2ccc(OC)cc2)cc(C(F)(F)F)n1	0.9	-6.3	-2.1	8.0	96.4
CCCCCc1cc(=O)oc2c(C(CCN3CCCCC3)c3ccc(OC)cc3)c(OC)cc(OC)c12 (stereo not given)	x	38.6	-0.9	x	x
CN(C)c1ccc(C2NC(=O)c3ccccc3N2)cc1 (stereo not given)	x	65.5*	x	x	x
Cc1nc(-c2cccc(NC(=O)c3ccc(-n4nccc4C)cc3)c2)cs1	x	59.9*	x	x	x
O=C1c2cccc(NCCNCCO)c2C(=O)c2cccc(NCCNCCO)c21	x	64.1*	x	x	x
Cc1cc(N/N=C\c2ccccc2)nc(-c2ccccc2O)n1	-13.0	56.5*	34.4	5.4	93.5
COc1ccc2nc(C)cc(N/N=C/c3ccccc3)c2c1	x	52.8*	x	x	x
CCOC(=O)C1=C(COC(=O)[C@H](C)NS(=O)(=O)c2ccc(NC(C)=O)cc2)NC(=O)NC1C (stereo not given in full)	x	-15.7	x	x	x
Cc1cc(Br)c(NC(=O)Cn2c([N+](=O)[O-])cnc2C)cc1C	x	-4.8	x	x	x
CC(=NCc1ccncc1)C1=C(O)c2ccccc2C1=O	-5.2	x	50.5*	12.6	94.9
